Measured values reported in ChEMBL document CHEMBL1122900, “Effects of alkyl and aryl substitution on the myocardial specificity of radioiodinated phosphonium, arsonium, and ammonium cations” (J Med Chem, 1985).

Experiments:
Rattus norvegicus [1] = assay: Evaluated for the distribution of radioactivity in tissues of female Fischer rats kidneys after 5 minutes intravenous administration; dose/g, range 9.87-11.9; assay type: ADME, organism-based, Kidney; settings: in vivo
Rattus norvegicus [2] = assay: Evaluated for the distribution of radioactivity in tissues of female Fischer rats kidneys after 60 minutes intravenous administration; dose/g, range 3.33-4.68; assay type: ADME, organism-based, Kidney; settings: in vivo, 1 h
Rattus norvegicus [3] = assay: Evaluated for the distribution of radioactivity in tissues of female Fischer rats thyroid after 60 minutes intravenous administration; dose/g, range 55-102; assay type: ADME, organism-based, Thyroid gland; settings: in vivo, 1 h
Outline: (§1)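 Female Fischer 344 rats (10-12 weeks, 170-200 g), fed ad libitum, got a single iv tail-vein injection under ether anaesthesia of the 125I-labelled cation (2.85-8.38 μCi). The tracer was dissolved in Me2SO, diluted with saline to 1% Me2SO and filtered. At the set times rats were killed by cervical fracture and blood taken by cardiac puncture. Organs were rinsed, blotted, weighed and gamma-counted against injectate standards. Results are %dose/g, mean and range, n=5. Thyroid weight was taken as 7.5 mg/100 g body weight.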

Rattus norvegicus [4] = assay: Evaluated for the distribution of radioactivity in tissues of female Fischer rats blood after 60 minutes intravenous administration; dose/g, range 0.16-0.21; assay type: ADME, organism-based; settings: in vivo, 1 h
Rattus norvegicus [5] = assay: Evaluated for the distribution of radioactivity in tissues of female Fischer rats lungs after 30 minutes intravenous administration; dose/g, range 1.07-1.30; assay type: ADME, organism-based, Lung; settings: in vivo, 0.5 h; outline: as §1
Rattus norvegicus [6] = assay: Evaluated for the distribution of radioactivity in tissues of female Fischer rats lungs after 5 minutes intravenous administration; dose/g, range 1.20-1.52; assay type: ADME, organism-based, Lung; settings: in vivo; outline: as §1
Rattus norvegicus [7] = assay: Evaluated for the distribution of radioactivity in tissues of female Fischer rats lungs after 60 minutes intravenous administration; dose/g, range 0.97-1.54; assay type: ADME, organism-based, Lung; settings: in vivo, 1 h; outline: as §1
Rattus norvegicus [8] = assay: Evaluated for the distribution of radioactivity in tissues of female Fischer rats blood after 30 minutes intravenous administration; dose/g, range 0.25-0.32; assay type: ADME, organism-based; settings: in vivo, 0.5 h
Rattus norvegicus [9] = assay: Evaluated for the distribution of radioactivity in tissues of female Fischer rats thyroid after 30 minutes intravenous administration; dose/g, range 33-60; assay type: ADME, organism-based, Thyroid gland; settings: in vivo, 0.5 h; outline: as §1
Rattus norvegicus [10] = assay: Evaluated for the distribution of radioactivity in tissues of female Fischer rats thyroid after 5 minutes intravenous administration; dose/g, range 29-36; assay type: ADME, organism-based, Thyroid gland; settings: in vivo; outline: as §1
Rattus norvegicus [11] = assay: Evaluated for the distribution of radioactivity in tissues of female Fischer rats blood after 5 minutes intravenous administration; dose/g, range 0.44-0.52; assay type: ADME, organism-based; settings: in vivo
Rattus norvegicus [12] = assay: Evaluated for the distribution of radioactivity in tissues of female Fischer rats kidneys after 30 minutes intravenous administration; dose/g, range 6.28-7.41; assay type: ADME, organism-based, Kidney; settings: in vivo, 0.5 h
Rattus norvegicus [13] = assay: Evaluated for the distribution of radioactivity in tissues of female Fischer rats heart after 5 minutes intravenous administration; dose/g, range 2.72-3.52; assay type: ADME, organism-based; settings: in vivo
Rattus norvegicus [14] = assay: Evaluated for the distribution of radioactivity in tissues of female Fischer rats heart after 60 minutes intravenous administration; dose/g, range 2.88-4.32; assay type: ADME, organism-based; settings: in vivo, 1 h
Rattus norvegicus [15] = assay: Evaluated for the distribution of radioactivity in tissues of female Fischer rats liver after 30 minutes intravenous administration.; dose/g, range 0.23-0.29; assay type: ADME, organism-based; settings: in vivo, 0.5 h
Rattus norvegicus [16] = assay: Evaluated for the distribution of radioactivity in tissues of female Fischer rats liver after 5 minutes intravenous administration; dose/g, range 0.93-1.20; assay type: ADME, organism-based; settings: in vivo; outline: as §1
Rattus norvegicus [17] = assay: Evaluated for the distribution of radioactivity in tissues of female Fischer rats liver after 60 minutes intravenous administration; dose/g, range 0.14-0.19; assay type: ADME, organism-based; settings: in vivo, 1 h; outline: as §1
Rattus norvegicus [18] = assay: Evaluated for the distribution of radioactivity in tissues of female Fischer rats heart after 30 minutes intravenous administration; dose/g, range 2.47-2.96; assay type: ADME, organism-based; settings: in vivo, 0.5 h
Rattus norvegicus [19] = assay: Evaluated for the distribution of radioactivity in tissues of female Fischer rats liver after 60 minutes intravenous administration; dose/g, range 0.15-0.19; assay type: ADME, organism-based; settings: in vivo, 1 h; outline: as §1
Rattus norvegicus [20] = assay: Evaluated for the distribution of radioactivity in tissues of female Fischer rats kidneys after 60 minutes intravenous administration; dose/g, range 5.02-6.57; assay type: ADME, organism-based, Kidney; settings: in vivo, 1 h
Rattus norvegicus [21] = assay: Evaluated for the distribution of radioactivity in tissues of female Fischer rats kidneys after 5 minutes intravenous administration; dose/g, range 11.7-14.6; assay type: ADME, organism-based, Kidney; settings: in vivo
Rattus norvegicus [22] = assay: Evaluated for the distribution of radioactivity in tissues of female Fischer rats blood after 60 minutes intravenous administration; dose/g, range 0.15-0.20; assay type: ADME, organism-based; settings: in vivo, 1 h
Rattus norvegicus [23] = assay: Evaluated for the distribution of radioactivity in tissues of female Fischer rats lungs after 30 minutes intravenous administration; dose/g, range 1.12-1.39; assay type: ADME, organism-based, Lung; settings: in vivo, 0.5 h; outline: as §1
Rattus norvegicus [24] = assay: Evaluated for the distribution of radioactivity in tissues of female Fischer rats lungs after 5 minutes intravenous administration; dose/g, range 1.18-1.44; assay type: ADME, organism-based, Lung; settings: in vivo; outline: as §1
Rattus norvegicus [25] = assay: Evaluated for the distribution of radioactivity in tissues of female Fischer rats lungs after 60 minutes intravenous administration; dose/g, range 0.94-1.36; assay type: ADME, organism-based, Lung; settings: in vivo, 1 h; outline: as §1
Rattus norvegicus [26] = assay: Evaluated for the distribution of radioactivity in tissues of female Fischer rats blood after 30 minutes intravenous administration; dose/g, range 0.18-0.24; assay type: ADME, organism-based; settings: in vivo, 0.5 h
Rattus norvegicus [27] = assay: Evaluated for the distribution of radioactivity in tissues of female Fischer rats thyroid after 30 minutes intravenous administration; dose/g, range 29-44; assay type: ADME, organism-based, Thyroid gland; settings: in vivo, 0.5 h; outline: as §1
Rattus norvegicus [28] = assay: Evaluated for the distribution of radioactivity in tissues of female Fischer rats thyroid after 5 minutes intravenous administration; dose/g, range 16-32; assay type: ADME, organism-based, Thyroid gland; settings: in vivo; outline: as §1
Rattus norvegicus [29] = assay: Evaluated for the distribution of radioactivity in tissues of female Fischer rats thyroid after 60 minutes intravenous administration; dose/g, range 32-43; assay type: ADME, organism-based, Thyroid gland; settings: in vivo, 1 h; outline: as §1
Rattus norvegicus [30] = assay: Evaluated for the distribution of radioactivity in tissues of female Fischer rats blood after 5 minutes intravenous administration; dose/g, range 0.32-0.46; assay type: ADME, organism-based; settings: in vivo
Rattus norvegicus [31] = assay: Evaluated for the distribution of radioactivity in tissues of female Fischer rats heart after 60 minutes intravenous administration; dose/g, range 3.21-3.92; assay type: ADME, organism-based; settings: in vivo, 1 h
Rattus norvegicus [32] = assay: Evaluated for the distribution of radioactivity in tissues of female Fischer rats kidneys after 30 minutes intravenous administration; dose/g, range 6.47-10.2; assay type: ADME, organism-based, Kidney; settings: in vivo, 0.5 h
Rattus norvegicus [33] = assay: Evaluated for the distribution of radioactivity in tissues of female Fischer rats heart after 30 minutes intravenous administration; dose/g, range 2.67-3.69; assay type: ADME, organism-based; settings: in vivo, 0.5 h
Rattus norvegicus [34] = assay: Evaluated for the distribution of radioactivity in tissues of female Fischer rats heart after 5 minutes intravenous administration; dose/g, range 2.82-3.86; assay type: ADME, organism-based; settings: in vivo
Rattus norvegicus [35] = assay: Evaluated for the distribution of radioactivity in tissues of female Fischer rats liver after 30 minutes intravenous administration; dose/g, range 0.22-0.30; assay type: ADME, organism-based; settings: in vivo, 0.5 h
Rattus norvegicus [36] = assay: Evaluated for the distribution of radioactivity in tissues of female Fischer rats liver after 5 minutes intravenous administration; dose/g, range 1.06-1.70; assay type: ADME, organism-based; settings: in vivo; outline: as §1

For I/C=C/CCC[P+](C1CCCCC1)(C1CCCCC1)C1CCCCC1.[I-], the Distribution (Rattus norvegicus [1]) was 11.06%, the Distribution (Rattus norvegicus [2]) was 4.15% and the Distribution (Rattus norvegicus [3]) was 71%. It also gave a Distribution (Rattus norvegicus [4]) of 0.19%, a Distribution (Rattus norvegicus [5]) of 1.2% and a Distribution (Rattus norvegicus [6]) of 1.31%. It also gave a Distribution (Rattus norvegicus [7]) of 1.16%, a Distribution (Rattus norvegicus [8]) of 0.28% and a Distribution (Rattus norvegicus [9]) of 45%. For the same molecule, the Distribution (Rattus norvegicus [10]) was 31%, the Distribution (Rattus norvegicus [11]) was 0.47% and the Distribution (Rattus norvegicus [12]) was 6.89%. The Distribution (Rattus norvegicus [13]) was 2.99%, the Distribution (Rattus norvegicus [14]) was 3.42% and the Distribution (Rattus norvegicus [15]) was 0.25%. For the same molecule, the Distribution (Rattus norvegicus [16]) was 1.06%, the Distribution (Rattus norvegicus [17]) was 0.17% and the Distribution (Rattus norvegicus [18]) was 2.67%.
In the case of I/C=C/CCC[P+](c1ccccc1)(C1CCCCC1)C1CCCCC1.[I-], the Distribution (Rattus norvegicus [19]) is reported as 0.17%, the Distribution (Rattus norvegicus [20]) is reported as 5.66% and the Distribution (Rattus norvegicus [21]) is reported as 13.07%. For the same molecule, the Distribution (Rattus norvegicus [22]) was 0.17%, the Distribution (Rattus norvegicus [23]) was 1.24% and the Distribution (Rattus norvegicus [24]) was 1.32%. For the same molecule, the Distribution (Rattus norvegicus [25]) was 1.15%, the Distribution (Rattus norvegicus [26]) was 0.2% and the Distribution (Rattus norvegicus [27]) was 38%. It also gave a Distribution (Rattus norvegicus [28]) of 25%, a Distribution (Rattus norvegicus [29]) of 39% and a Distribution (Rattus norvegicus [30]) of 0.37%. The Distribution (Rattus norvegicus [31]) was 3.47%, the Distribution (Rattus norvegicus [32]) was 8.41% and the Distribution (Rattus norvegicus [33]) was 3.17%. For the same molecule, the Distribution (Rattus norvegicus [34]) was 3.44%, the Distribution (Rattus norvegicus [35]) was 0.26% and the Distribution (Rattus norvegicus [36]) was 1.39%.
